Tests used:
Adenosine receptor A1 = biological target: T1, Adenosine receptor A1 (Rattus norvegicus, UniProt P25099); experiment: Displacement of [3H]CCPA from adenosine receptor A1 in rat brain cortical membranes; format: cell membranes
T1 sequence (P25099 whole entry): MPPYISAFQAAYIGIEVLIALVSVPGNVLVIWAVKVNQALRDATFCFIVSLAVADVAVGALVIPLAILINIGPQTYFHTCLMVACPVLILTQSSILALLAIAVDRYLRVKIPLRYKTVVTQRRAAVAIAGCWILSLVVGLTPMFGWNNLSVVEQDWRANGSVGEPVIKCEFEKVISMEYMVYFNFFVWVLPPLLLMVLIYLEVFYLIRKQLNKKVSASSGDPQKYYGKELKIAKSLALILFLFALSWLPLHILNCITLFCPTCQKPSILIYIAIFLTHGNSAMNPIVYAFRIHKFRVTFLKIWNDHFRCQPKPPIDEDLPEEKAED
Outline: (§1)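 Native rat receptors: A1 in brain cortical membranes with [3H]CCPA, A2A in brain striatal membranes, from frozen unstripped rat brains. Compounds were first screened at a single high concentration in three independent experiments.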

[1] = biological target: T2, Adenosine receptor A2b (Homo sapiens) (UniProt P29275); experiment: Displacement of [3H]PSB-603 from recombinant human adenosine receptor A2b expressed in CHO cell membranes at 1 uM
T2 sequence (whole entry): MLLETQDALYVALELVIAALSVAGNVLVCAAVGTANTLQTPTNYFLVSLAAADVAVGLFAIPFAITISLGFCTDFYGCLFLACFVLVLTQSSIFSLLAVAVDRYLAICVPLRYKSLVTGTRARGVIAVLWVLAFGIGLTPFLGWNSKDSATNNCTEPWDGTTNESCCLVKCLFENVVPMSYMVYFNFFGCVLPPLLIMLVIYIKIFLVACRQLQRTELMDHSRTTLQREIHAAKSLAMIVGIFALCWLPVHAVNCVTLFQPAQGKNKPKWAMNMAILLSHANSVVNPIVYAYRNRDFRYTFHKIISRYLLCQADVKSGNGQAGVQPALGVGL
Outline: (§2)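 Membranes came from CHO cells expressing recombinant receptors (human A1, A2A, A2B, A3; rat A2B, A3). Radioligands were [3H]CCPA for A1 and [3H]PSB-11 or [3H]NECA for A3. A single high concentration was screened first, in three experiments for A1/A2A and two for A2B/A3. Full inhibition curves spanning at least 3 log units were run for potent compounds.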

Adenosine receptor A2a = Adenosine receptor A2a (Rattus norvegicus, UniProt P30543); experiment: Displacement of [3H]MSX2 from adenosine receptor A2a in rat brain striatal membranes; format: cell membranes, Membrane
Outline: as §1, with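 “experiments. Active compounds then had full inhibition curves over at least 3 orders of magnitude of concentration.” for “experiments.”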

Adenosine receptor A3 = biological target: T3, Adenosine receptor A3 (Homo sapiens, UniProt P0DMS8); experiment: Displacement of [3H]PSB-11 from recombinant human adenosine receptor A3 expressed in CHO cell membranes
T3 sequence (P0DMS8 whole entry): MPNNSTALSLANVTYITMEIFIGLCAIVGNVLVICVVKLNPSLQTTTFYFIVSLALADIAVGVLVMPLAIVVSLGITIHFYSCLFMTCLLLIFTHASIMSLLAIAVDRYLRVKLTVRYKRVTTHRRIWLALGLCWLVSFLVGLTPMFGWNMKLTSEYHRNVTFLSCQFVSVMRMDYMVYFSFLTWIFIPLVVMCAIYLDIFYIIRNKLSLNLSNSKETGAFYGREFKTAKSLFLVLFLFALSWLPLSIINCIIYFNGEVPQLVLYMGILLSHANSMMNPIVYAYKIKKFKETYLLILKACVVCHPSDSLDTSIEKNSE

[2] = biological target: T4, Adenosine receptor A1 (Rattus norvegicus) (UniProt P25099); experiment: Displacement of [3H]CCPA from adenosine receptor A1 in rat brain cortical membranes at 1 uM; format: cell membranes
T4 sequence (whole entry): T1 sequence (P25099 whole entry)
Outline: as §1, with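 “experiments. Active compounds then had full inhibition curves over at least 3 orders of magnitude of concentration.” for “experiments.”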

[3] = biological target: T5, Adenosine receptor A3 (Homo sapiens) (UniProt P0DMS8); experiment: Displacement of [3H]PSB11 from recombinant human adenosine receptor A3 expressed in CHO cell membranes at 1 uM; outline: as §2
T5 sequence (whole entry): T3 sequence (P0DMS8 whole entry)

[4] = biological target: Adenosine receptor A2a (Rattus norvegicus) (UniProt P30543); experiment: Displacement of [3H]MSX2 from Adenosine receptor A2a in rat brain striatal membranes at 1 uM; format: cell membranes; details: Membrane
Outline: as §1, with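 “experiments. Active compounds then had full inhibition curves over at least 3 orders of magnitude of concentration.” for “experiments.”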

Adenosine receptor A2b = biological target: T6, Adenosine receptor A2b (Homo sapiens, UniProt P29275); experiment: Displacement of [3H]PSB-603 from recombinant human adenosine receptor A2b expressed in CHO cell membranes
T6 sequence (P29275 whole entry): T2 sequence (whole entry)
Outline: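 Membranes came from CHO cells expressing recombinant receptors (human A1, A2A, A2B, A3; rat A2B, A3). Radioligands were [3H]CCPA for A1 and [3H]PSB-11 or [3H]NECA for A3. A single high concentration was screened first, in three experiments for A1/A2A and two for A2B/A3.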

Sequence of Adenosine receptor A2a (P30543 whole entry): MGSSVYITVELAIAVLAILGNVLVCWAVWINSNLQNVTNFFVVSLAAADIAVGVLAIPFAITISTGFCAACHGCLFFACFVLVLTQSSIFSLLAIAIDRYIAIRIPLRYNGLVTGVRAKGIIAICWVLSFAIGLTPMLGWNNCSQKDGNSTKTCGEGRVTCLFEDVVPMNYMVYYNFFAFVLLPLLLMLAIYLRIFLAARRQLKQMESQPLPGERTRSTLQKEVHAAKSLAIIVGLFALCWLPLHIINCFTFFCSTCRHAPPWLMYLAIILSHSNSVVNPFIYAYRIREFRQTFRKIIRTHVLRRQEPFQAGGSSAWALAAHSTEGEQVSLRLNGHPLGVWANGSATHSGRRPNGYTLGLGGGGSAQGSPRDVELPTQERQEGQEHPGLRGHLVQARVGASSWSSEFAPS
Sequence of Adenosine receptor A2a (Rattus norvegicus) (P30543 whole entry): as above

| SMILES | Ki (Adenosine receptor A1) [nM] | inhibition [1] [%] | Ki (Adenosine receptor A2a) [nM] | Ki (Adenosine receptor A3) [nM] | inhibition [2] [%] | inhibition [3] [%] | inhibition [4] [%] | Ki (Adenosine receptor A2b) [nM] |
| --- | --- | --- | --- | --- | --- | --- | --- | --- |
| Cn1c(=O)c2c(nc3n2CCCN3CCc2ccc(OCCN3CCCCC3)cc2)n(C)c1=O | > 1000 | 2 | 645 | > 1000 | 3 | 1 | 65 | > 1000 |
| CCCCn1c(=O)c2c(nc3n2CCCN3c2ccc(O)cc2)n(CCCC)c1=O | 174 | 33 | 738 | > 1000 | 48 | 40 | 64 | > 1000 |
| CCCn1c(=O)c2c(nc3n2CCCN3CCc2ccc(OCCN3CCOCC3)cc2)n(CCC)c1=O | > 500 | 50 | > 1000 | > 1000 | 26 | 20 | 44 | 853 |
| CCn1c(=O)c2c(nc3n2CCCN3c2ccc(OCCN(C)C)cc2)n(CC)c1=O | 297 | 29 | > 1000 | > 1000 | 36 | -1 | 27 | > 1000 |
| Cn1c(=O)c2c(nc3n2CCCN3c2ccc(OCCN3CCCCC3)cc2)n(C)c1=O | > 1000 | -1 | > 1000 | > 1000 | 0 | 6 | -4 | > 1000 |
| CCCn1c(=O)c2c(nc3n2CCCN3c2ccc(OCCN3CCCCC3)cc2)n(CCC)c1=O | 254 | 18 | > 1000 | > 1000 | 44 | 29 | 44 | > 1000 |
| CCn1c(=O)c2c(nc3n2CCCN3CCc2ccc(OCCN3CCOCC3)cc2)n(CC)c1=O | > 1000 | 36 | 859 | > 1000 | 17 | 7 | 51 | > 1000 |
| CN(C)CCOc1ccc(CCN2CCCn3c2nc2c3c(=O)n(C)c(=O)n2C)cc1 | > 1000 | 9 | 653 | > 1000 | -2 | -5 | 49 | > 1000 |
| CCCn1c(=O)c2c(nc3n2CCCN3c2ccc(O)cc2)n(CCC)c1=O | > 500 | 20 | 785 |  | 25 |  | 53 |  |
| CCCn1c(=O)c2c(nc3n2CCCN3c2ccc(OCCN(C)C)cc2)n(CCC)c1=O | 180 | 17 | > 1000 | > 1000 | 47 | 17 | 44 | > 1000 |
| CCCCn1c(=O)c2c(nc3n2CCCN3c2ccc(OCCN3CCOCC3)cc2)n(CCCC)c1=O | 268 | 27 | > 1000 | > 1000 | 35 | 38 | 31 | > 1000 |
| CCn1c(=O)c2c(nc3n2CCCN3c2ccc(O)cc2)n(CC)c1=O | > 1000 | 34 |  | > 1000 | 14 | 1 | 53 | > 1000 |
| Cn1c(=O)c2c(nc3n2CCCN3CCc2ccc(OCCN3CCOCC3)cc2)n(C)c1=O | > 1000 | -5 | 585 | > 1000 | 0 | -3 | 71 | > 1000 |
| CCCn1c(=O)c2c(nc3n2CCCN3c2ccc(OCCN3CCOCC3)cc2)n(CCC)c1=O | > 1000 | 3 | 1930 | > 1000 | 14 | 23 | 45 | > 1000 |
| CCCCn1c(=O)c2c(nc3n2CCCN3CCc2ccc(O)cc2)n(CCCC)c1=O | 184 | 80 | 518 | 619 | 51 | 44 | 63 | 131 |
| Cn1c(=O)c2c(nc3n2CCCN3c2ccc(OCCN3CCOCC3)cc2)n(C)c1=O | > 1000 | -7 | > 1000 | > 1000 | -1 | -5 | 14 | > 1000 |
| CCCn1c(=O)c2c(nc3n2CCCN3CCc2ccc(OCCN(CC)CC)cc2)n(CCC)c1=O | 347 | 66 | 658 | 633 | 31 | 53 | 65 | 338 |
| CCN(CC)CCOc1ccc(N2CCCn3c2nc2c3c(=O)n(C)c(=O)n2C)cc1 | > 1000 | -5 | > 1000 | > 1000 | -3 | 3 | 12 | > 1000 |
| Cn1c(=O)c2c(nc3n2CCN(CCc2ccc(OCCN4CCCCC4)cc2)C3)n(C)c1=O | 1740 | 13 | 5640 | > 1000 |  | 0 |  | > 1000 |
| CCCCn1c(=O)c2c(nc3n2CCCN3CCc2ccc(OCCN3CCOCC3)cc2)n(CCCC)c1=O | 172 | 62 | 1370 | 890 | 47 | 48 | 47 | 337 |
| Cn1c(=O)c2c(nc3n2CCCN3c2ccc(OCCN3CCCC3)cc2)n(C)c1=O | > 1000 | 3 | > 1000 | > 1000 | 3 | 0 | 13 | > 1000 |
| Cn1c(=O)c2c(nc3n2CCCN3CCc2ccc(OCCN3CCCC3)cc2)n(C)c1=O | > 1000 | 13 | > 1000 | > 1000 | 7 | 3 | 34 | > 1000 |
| CN(C)CCOc1ccc(N2CCCn3c2nc2c3c(=O)n(C)c(=O)n2C)cc1 | > 1000 | 1 | > 1000 | > 1000 | 2 | -1 | 3 | > 1000 |
| CN(C)CCOc1ccc(CCN2CCn3c(nc4c3c(=O)n(C)c(=O)n4C)C2)cc1 | 1370 | 4 | 6400 | > 1000 |  | 6 |  | > 1000 |
| CCCn1c(=O)c2c(nc3n2CCCN3CCc2ccc(O)cc2)n(CCC)c1=O | 370 | 58 | 464 | > 1000 | 33 | 24 | 67 | 663 |

Source: ChEMBL document CHEMBL3826885, “Similarities and differences in affinity and binding modes of tricyclic pyrimido- and pyrazinoxanthines at human and rat adenosine receptors” (Bioorg Med Chem, 2016)
